TRPC6 activator = mouse TRPC6 channel activation. Q61143. HEK293-TRPC6 membrane potential dye fluorescence; stronger effect = higher value. B-score at 10 µM. actives 0.13% (n = 310,000). AID 2550;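 active = B-score of the integrated fluorescence ratio above library mean plus 3 SD, and starting fluorescence ratio within library mean plus 5 SD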;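 note: higher score means more depolarization so channel activation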
TRPC6 inhibitor = inhibitors of mouse TRPC6 channel | B-score at 10 µM | HEK293-TRPC6, membrane potential dye, ACh-evoked depolarization; stronger effect = lower value | actives 1.1% (n = 310,000);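 active = B-score under library mean minus 3 SD, initial fluorescence not abnormally high, positive integrated signal ratio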;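 note: B-score derived from integrated fluorescence ratio over the kinetic read; more negative B-score means stronger inhibition of depolarization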
TRPC4 agonist = opens the mouse TRPC4 cation channel; AID 2237; B-score at 10 µM; actives 0.49% (n = 310,000); HEK293 TRPC4beta/mu-opioid, Fluo4 calcium fluorescence; stronger effect = higher value;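 active = B-score above 5 SD of library B-scores, and initial fluorescence ratio not above library mean plus 5 SD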;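 note: positive B-score marks a calcium rise read as TRPC4 activation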
Target sequence (Q9QUQ5 whole entry, looked up): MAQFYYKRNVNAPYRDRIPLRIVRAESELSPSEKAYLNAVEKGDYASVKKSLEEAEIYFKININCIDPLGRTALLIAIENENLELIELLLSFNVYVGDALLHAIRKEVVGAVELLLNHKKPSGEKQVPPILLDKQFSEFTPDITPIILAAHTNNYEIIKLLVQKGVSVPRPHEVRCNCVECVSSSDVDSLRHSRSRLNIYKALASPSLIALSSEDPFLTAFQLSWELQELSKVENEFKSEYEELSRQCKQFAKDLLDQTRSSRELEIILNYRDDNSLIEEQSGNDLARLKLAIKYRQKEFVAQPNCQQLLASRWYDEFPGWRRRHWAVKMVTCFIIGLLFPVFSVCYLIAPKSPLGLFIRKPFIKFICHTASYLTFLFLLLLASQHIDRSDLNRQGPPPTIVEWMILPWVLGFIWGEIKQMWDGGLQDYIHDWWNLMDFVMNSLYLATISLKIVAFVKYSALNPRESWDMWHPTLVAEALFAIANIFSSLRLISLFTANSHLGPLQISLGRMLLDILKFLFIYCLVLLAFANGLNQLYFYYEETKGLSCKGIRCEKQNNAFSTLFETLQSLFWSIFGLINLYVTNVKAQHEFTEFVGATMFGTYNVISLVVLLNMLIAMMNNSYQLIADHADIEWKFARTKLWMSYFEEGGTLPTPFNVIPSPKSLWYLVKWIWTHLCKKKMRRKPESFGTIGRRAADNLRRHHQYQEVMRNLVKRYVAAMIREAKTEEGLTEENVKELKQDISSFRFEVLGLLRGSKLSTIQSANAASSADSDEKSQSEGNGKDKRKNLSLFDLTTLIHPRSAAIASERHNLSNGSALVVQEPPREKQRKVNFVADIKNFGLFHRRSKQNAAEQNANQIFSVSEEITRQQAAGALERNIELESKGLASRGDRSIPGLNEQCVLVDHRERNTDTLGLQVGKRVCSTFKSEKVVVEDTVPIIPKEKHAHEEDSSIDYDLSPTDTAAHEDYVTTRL
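Assay system – TRPC4beta and mu-opioid receptor HEK293 stable cells · Measured by – Fluo4 fluorescence, kinetic · Schedule – dye loading 45 min room temperature, 110 s kinetic read · Read-out – B-scored integrated calcium fluorescence ratio · Controls – buffer and maximal DAMGO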
TRPC4 inh = blocks the mouse TRPC4 cation channel; Q9QUQ5; HEK293 TRPC4beta/mu-opioid, DAMGO-evoked Fluo4 calcium flux; stronger effect = lower value; B-score at 10 µM; actives 0.39% (n = 300,000);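 active = B-score over 3 SD under the library average, no early fluorescence shift, positive overall ratio signal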
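Assay system: Stable TRPC4beta/mu-opioid receptor HEK293 cells | Reagent: DAMGO in two steps, submaximal then maximal | Compound dosing: Single concentration per test compound | Signal: Fluo4 Ca2+ flux fluorescence | Evaluation: Per-well B score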
TRPC4 potent = allosterically enhances the mouse TRPC4 cation channel; HEK293 TRPC4beta/mu-opioid, DAMGO EC20, Fluo-4 Ca2+ flux; stronger effect = higher value; B-score at 10 µM; actives 0.42% (n = 310,000); AID 2227;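 active = B-score of calcium response area above 5 SD of library B-scores, with initial fluorescence ratio within 5 SD of library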
TRPC4 spec 2 = second check of whether TRPC6 inhibitors also affect mouse TRPC4; HEK293 TRPC4/MOR, membrane potential dye fluorescence; channel activated by saturating DAMGO dose; inhibition, % at 10 µM; AID 2776; shares compounds with TRPC6 inhibitor; actives 42% (n = 920);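 active = compounds whose fluorescence signal differed from control wells by over 3 SD, either direction, in both duplicate plates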
TRPC4 spec = mouse TRPC4 off-target activity of TRPC6 inhibitors; AID 2777; shares compounds with TRPC6 inhibitor; activity change, negative = inhibition, % at 10 µM; actives 61% (n = 920); HEK293 TRPC4/mu-opioid, membrane potential fluorescence;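 active = rise or fall in signal beyond 3 SD of buffer-only wells in both replicate plates, either sign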;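 note: integrated kinetic ratio of fluorescence range over baseline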
HEK293 MPD ctr 2-1 = parental HEK293 nonspecific activity of TRPC6 inhibitors, second screen | shares compounds with TRPC6 inhibitor | parental HEK293 membrane potential dye fluorescence; maximal acetylcholine challenge after compound addition | signal change vs control, % at 10 µM | actives 31% (n = 920);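 active = membrane potential signal moving either way by over 3 SD of the maximum-effect control, in both duplicate plates, meaning non-specific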
HEK293 MPD ctr-1 = parental HEK293 nonspecific activity of TRPC6 inhibitors | shares compounds with TRPC6 inhibitor | parental HEK293 membrane potential dye fluorescence | membrane potential signal change, % at 10 µM | actives 60% (n = 920) | AID 2780;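 active = membrane potential signal shifting up or down by more than 3 SD of buffer-only wells, on both duplicate plates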
HEK293 MPD ctr-2 = counter-screen for TRPC6 modulators: effect in parental HEK293 cells; actives 51% (n = 2,400); membrane potential signal change, % at 10 µM; shares compounds with TRPC6 inhibitor; membrane potential dye fluorescence;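 active = membrane potential signal moves up or down beyond 5 SD from buffer-only wells, on both duplicate plates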
HEK293 MPD ctr 2-2 = parental HEK293 nonspecific activity of TRPC6 modulators, second screen. shares compounds with TRPC6 inhibitor. membrane potential dye fluorescence; after compound, maximal acetylcholine stimulation. actives 14% (n = 2,400). inhibition, % at 10 µM;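 active = membrane potential signal drops by more than 5 SD from the mean control signal, in both duplicate plates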
TRPC4/MOR mod = selectivity of TRPC6 modulators against mouse TRPC4. actives 69% (n = 2,400). percent change from control (negative = decrease, positive = increase), % at 10 µM. HEK293 TRPC4/mu-opioid, membrane potential fluorescence. shares compounds with TRPC6 inhibitor;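 active = membrane potential signal moved up or down beyond 5 SD of buffer control wells, in both duplicate plates, actives on both sides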
TRPC4 ctr inh 2 = mouse TRPC4 off-target activity of TRPC6 modulators, second screen | shares compounds with TRPC6 inhibitor | HEK293 TRPC4/mu-opioid, membrane potential dye fluorescence; stimulated with maximal-effect DAMGO | inhibition, % at 10 µM | actives 55% (n = 2,400);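 active = drop in membrane potential signal beyond 5 SD of the control wells in both duplicate plates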;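 note: TRPC4 counter screen for TRPC6 hits run under conditions tuned for TRPC6 not TRPC4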
TRPC6 inh conf = mouse TRPC6 inhibitor confirmation. inhibition, % at 10 µM. HEK293-TRPC6, membrane potential dye, ACh-evoked depolarization. shares compounds with TRPC6 inhibitor. actives 43% (n = 3,300);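 active = fluorescence ratio falls more than 5 SD below the full-stimulation control mean, in both duplicate runs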;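 note: integrated fluorescence ratio of peak minus minimum over baseline after agonist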
TRPC6 act confirm = mouse TRPC6 activator confirmation; shares compounds with TRPC6 inhibitor; HEK293-TRPC6 membrane potential dye fluorescence, FDSS; activation, % at 10 µM; actives 11% (n = 2,800); AID 488961;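 active = ratio signal rise beyond 5 SD above unstimulated control wells' mean, seen in both duplicate runs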
Each line names hits and unclear results; the compound was inactive in the other large screens (follow-up assays come after a bar, where shown). Only some compounds are listed: those with a hit (about 2.3% of all), similar ones and a draw of the others.

CCCCOc1ccc(Br)cc1/C(C)=N/NC1=NCCN1	TRPC6 inhibitor -7.29 | TRPC4 spec 2 27.0% | TRPC4 spec 14.8% | HEK293 MPD ctr 2-1 233.0% | HEK293 MPD ctr-1 8.4% | TRPC6 inh conf inactive | TRPC6 act confirm inactive
CCn1c(/C=C/Nc2ccccc2)[n+](CC)c2ccc(Cl)cc21	TRPC6 inhibitor -5.2 | HEK293 MPD ctr-2 -186% | HEK293 MPD ctr 2-2 inactive | TRPC4/MOR mod -34% | TRPC4 ctr inh 2 56% | TRPC6 inh conf 50% | TRPC6 act confirm inactive
Cc1ccnc(SCC(=O)N2CCN(C(c3ccccc3)c3ccccc3)CC2)n1	TRPC6 activator 18.4, TRPC6 inhibitor -11.4 | HEK293 MPD ctr-2 117.5% | HEK293 MPD ctr 2-2 inactive | TRPC4/MOR mod 20.0% | TRPC4 ctr inh 2 inactive | TRPC6 inh conf 61.5% | TRPC6 act confirm 141.5%
Cc1ccc(C(=O)Nc2cccc(C(=O)N3CCOCC3)c2)cc1Cl	none
CCCCN(CCCC)CC(O)CN(c1cc([N+](=O)[O-])ccc1OC)S(=O)(=O)c1ccccc1 (stereo unspecified)	TRPC6 inhibitor -10 | TRPC4 spec 2 28% | TRPC4 spec inactive | HEK293 MPD ctr 2-1 inactive | HEK293 MPD ctr-1 0.2% | TRPC6 inh conf 67% | TRPC6 act confirm inactive
O=C(Nc1ccc2c(c1)CN(Cc1ccccc1O)CC2)C1CCCO1 (stereo unspecified)	none
Cc1cc(C)c2nc(N3CCN(C(=O)c4cccs4)CC3)sc2c1	TRPC6 inhibitor -6.5 | HEK293 MPD ctr-2 inactive | HEK293 MPD ctr 2-2 inactive | TRPC4/MOR mod inactive | TRPC4 ctr inh 2 inactive | TRPC6 inh conf inactive | TRPC6 act confirm inactive
O=C(C1=COCCO1)N1CCN(C(c2ccccc2)c2ccccc2)CC1	TRPC6 inhibitor -7 | TRPC4 spec 2 inactive | TRPC4 spec 1.6% | HEK293 MPD ctr 2-1 inactive | HEK293 MPD ctr-1 1.7% | TRPC6 inh conf inactive
COc1cc(SC)ccc1C(=O)N(CC(=O)Nc1ccccc1Br)Cc1ccco1	none
COC1=C(Nc2ccccc2OC)C(=O)c2ccccc2C1=O	TRPC6 inhibitor -5.82 | HEK293 MPD ctr-2 -91.0% | HEK293 MPD ctr 2-2 inactive | TRPC4/MOR mod -23.5% | TRPC4 ctr inh 2 38.5% | TRPC6 inh conf inactive | TRPC6 act confirm inactive
CCn1c(/C=C/N(C)c2ccccc2)[n+](CC)c2ccc(Cl)cc21	TRPC6 inhibitor -8.6 | TRPC4 spec 2 inactive | TRPC4 spec -29% | HEK293 MPD ctr 2-1 24% | HEK293 MPD ctr-1 -411% | TRPC6 inh conf 65% | TRPC6 act confirm inactive
O=C(Cn1nnc(-c2cccs2)n1)NCCc1ccccc1	none
COc1ccc(-c2cccc(NC(=O)c3ccc4c(c3)OCO4)c2)nn1	none
CN(C)CCCNc1nc2sc3c(c2c(=O)n1CCc1ccccc1)CCCCC3	TRPC6 inhibitor -7 | TRPC4 spec 2 74% | TRPC4 spec -11% | HEK293 MPD ctr 2-1 inactive | HEK293 MPD ctr-1 inactive | TRPC6 inh conf inactive | TRPC6 act confirm inactive
COc1ccc(OC)c(CCNC(=O)CCCC(=O)n2ncc3cc(C)ccc32)c1	none
COc1ccc(C(CCNCc2ccc(N(C)C)cc2)C(C)C)cc1 (stereo unspecified)	TRPC6 inhibitor -5.2 | HEK293 MPD ctr-2 237% | HEK293 MPD ctr 2-2 inactive | TRPC4/MOR mod 44% | TRPC4 ctr inh 2 56% | TRPC6 inh conf 46%
S=C(NC1CCCCC1)N1CCN(C/C=C/c2ccccc2)CC1	none
CC[N+]1(C)CCC(=C2c3ccccc3CC(=O)c3sccc32)CC1 (stereo unspecified)	TRPC6 inhibitor -14 | TRPC4 spec 2 inactive | TRPC4 spec inactive | HEK293 MPD ctr 2-1 43% | HEK293 MPD ctr-1 inactive | TRPC6 inh conf 80% | TRPC6 act confirm inactive
COc1cc(NC(=O)CN2C(=O)COc3ccc(S(=O)(=O)N4CCCC4)cc32)cc(OC)c1	none
CC(C)(C)N1CC23CCC(C[C@@H]2C1=O)O3 (stereo partly specified)	none
O=C(NC(=S)NC1C2CC3CC(C2)CC1C3)C12CC3CC(CC(C3)C1)C2 (stereo unspecified)	TRPC6 inhibitor -8 | TRPC4 spec 2 inactive | TRPC4 spec inactive | HEK293 MPD ctr 2-1 inactive | HEK293 MPD ctr-1 inactive | TRPC6 inh conf inactive | TRPC6 act confirm inactive
O=C(NN=C1CCCC1)c1ccccc1[N+](=O)[O-]	TRPC6 inhibitor -5.6 | HEK293 MPD ctr-2 inactive | HEK293 MPD ctr 2-2 inactive | TRPC4/MOR mod 8.0% | TRPC4 ctr inh 2 inactive | TRPC6 inh conf inactive | TRPC6 act confirm inactive
c1ccc(-c2cnnc(N3CCCCC3)n2)cc1	TRPC6 inhibitor -6.94 | TRPC4 spec 2 inactive | TRPC4 spec 0.7% | HEK293 MPD ctr 2-1 inactive | HEK293 MPD ctr-1 inactive | TRPC6 inh conf 71.7%
COc1ccc2c(n1)Sc1nc3ccccc3nc1N2	TRPC6 activator 19 | HEK293 MPD ctr-2 210% | HEK293 MPD ctr 2-2 inactive | TRPC4/MOR mod 106% | TRPC4 ctr inh 2 inactive | TRPC6 inh conf inactive | TRPC6 act confirm inactive
O=C(CCS(=O)(=O)c1ccccc1)NCCS(=O)(=O)c1ccccc1	none
COc1ccc(C)cc1S(=O)(=O)NC1CCCC1	none

Compound activity from PubChem.
